From ChEMBL document CHEMBL4251593, “Nontoxic combretafuranone analogues with high in vitro antibacterial activity” (Eur J Med Chem, 2018)
In brackets after ≈: the same amount, converted by molar mass.

What was measured:
Klebsiella pneumoniae [1] = assay: Antibacterial activity against Klebsiella pneumoniae HK11750/08 clinical isolate after 24 hrs by microdilution assay; type: functional; details: HK11750/08, 24 h
Escherichia coli [2] = assay: Antibacterial activity against Escherichia coli ATCC 8739 after 48 hrs by microdilution assay; type: functional; details: ATCC 8739, 48 h
Outline: (§1)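 Broth microdilution in Mueller-Hinton medium buffered to pH 7.4 (±0.2), with DMSO as diluent at no more than 2% final. Compounds were tested as 2-fold serial dilutions from 2000 to 0.488 µmol/l. The inoculum was 0.5 McFarland (1.5×10^8 cfu/ml). Plates were held at 37 °C and read visually at 24 and 48 h. MIC was taken as 95% growth inhibition versus control, determined twice in duplicate.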

HepG2 [3] = assay: Cytotoxicity against human HepG2 cells assessed as reduction in cell viability after 48 hrs by ATPlite-based luminescent assay; details: HepG2, 48 h
Outline: (§2)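 Cells were grown […] with 10% FBS, glutamax, NEAA and pen/strep at 37 °C, 5% CO2. Media were DMEM for RPE-1, HepG2 and BJ (BJ plus 10 ng/ml bFGF), F-12K for PC3, and IMDM for K562/HL-60. Cells were seeded at 500 per well and dosed from DMSO at 12 concentrations, 40 µM to 1 nM, in triplicate. After 48 h, intracellular ATP was read by luminescence. ED50 was obtained by variable-slope nonlinear regression.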

Pseudomonas aeruginosa [4] = assay: Antibacterial activity against Pseudomonas aeruginosa ATCC 9027 after 48 hrs by microdilution assay; type: functional; details: ATCC 9027, 48 h; outline: as §1
TERT-RPE1 [5] = assay: Cytotoxicity against human RPE1 cells assessed as reduction in cell viability after 48 hrs by ATPlite-based luminescent assay; details: RPE-1, 48 h; outline: as §2
HepG2 [6] = assay: Induction of apoptosis in human HepG2 cells assessed as caspase 3/7 activity after 24 hrs by caspase-glo luminescent assay; type: cell-based; details: HepG2, 24 h
Outline: (§3)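 Cells were seeded at 500 per well in their growth media and exposed to 12 concentrations from 40 µM to 1 nM, delivered from DMSO, in triplicate. After 24 h, caspase-3/7 activity was read by Caspase-Glo luminescence. Data were normalized and ED50 was fitted by variable-slope nonlinear regression.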

Staphylococcus aureus [7] = assay: Antibacterial activity against Staphylococcus aureus ATCC 6538 after 48 hrs by microdilution assay; type: functional; details: ATCC 6538, 48 h
BJ = assay: Cytotoxicity against human BJ cells assessed as reduction in cell viability after 48 hrs by ATPlite-based luminescent assay; outline: as §2
[8] = tested on: Staphylococcus epidermidis; assay: Antibacterial activity against Staphylococcus epidermidis HK6966/08 clinical isolate after 48 hrs by microdilution assay; type: functional; details: HK6966/08, 48 h
Klebsiella pneumoniae [9] = assay: Antibacterial activity against Klebsiella pneumoniae HK14368/08 clinical isolate after 48 hrs by microdilution assay; type: functional; details: HK14368/08, 48 h
Staphylococcus aureus [10] = assay: Antibacterial activity against Staphylococcus aureus ATCC 6538 after 24 hrs by microdilution assay; type: functional; details: ATCC 6538, 24 h
TERT-RPE1 [11] = assay: Induction of apoptosis in human RPE1 cells assessed as caspase 3/7 activity after 24 hrs by caspase-glo luminescent assay; type: cell-based; details: RPE-1, 24 h; outline: as §3
Enterococcus sp. [12] = assay: Antibacterial activity against Enterococcus sp. HK14365/08 clinical isolate after 48 hrs by microdilution assay; type: functional; details: HK14365/08, 48 h
[13] = tested on: Staphylococcus epidermidis; assay: Antibacterial activity against Staphylococcus epidermidis HK6966/08 clinical isolate after 24 hrs by microdilution assay; type: functional; details: HK6966/08, 24 h
K562 [14] = assay: Cytotoxicity against human K562 cells assessed as reduction in cell viability after 48 hrs by ATPlite-based luminescent assay; details: K562, 48 h; outline: as §2
Pseudomonas aeruginosa [15] = assay: Antibacterial activity against Pseudomonas aeruginosa ATCC 9027 after 24 hrs by microdilution assay; type: functional; details: ATCC 9027, 24 h; outline: as §1
PC-3 [16] = assay: Cytotoxicity against human PC3 cells assessed as reduction in cell viability after 48 hrs by ATPlite-based luminescent assay; details: PC-3, 48 h; outline: as §2
Escherichia coli [17] = assay: Antibacterial activity against Escherichia coli ATCC 8739 after 24 hrs by microdilution assay; type: functional; details: ATCC 8739, 24 h; outline: as §1
HL-60 [18] = assay: Cytotoxicity against human HL60 cells assessed as reduction in cell viability after 48 hrs by ATPlite-based luminescent assay; details: HL-60, 48 h; outline: as §2
PC-3 [19] = assay: Induction of apoptosis in human PC3 cells assessed as caspase 3/7 activity after 24 hrs by caspase-glo luminescent assay; type: cell-based; details: PC-3, 24 h; outline: as §3
Klebsiella pneumoniae [20] = assay: Antibacterial activity against Klebsiella pneumoniae HK14368/08 clinical isolate after 24 hrs by microdilution assay; type: functional; details: HK14368/08, 24 h
Staphylococcus aureus [21] = assay: Antibacterial activity against methicillin-resistant Staphylococcus aureus HK5996/08 clinical isolate after 48 hrs by microdilution assay; type: functional; details: HK5996/08, 48 h
Staphylococcus aureus [22] = assay: Antibacterial activity against methicillin-resistant Staphylococcus aureus HK5996/08 clinical isolate after 24 hrs by microdilution assay; type: functional; details: HK5996/08, 24 h
MCF7 = assay: Cytotoxicity against human MCF7 cells assessed as reduction in cell viability after 48 hrs by ATPlite-based luminescent assay; details: MCF7, 48 h
HL-60 [23] = assay: Induction of apoptosis in human HL60 cells assessed as caspase 3/7 activity after 24 hrs by caspase-glo luminescent assay; type: cell-based; details: HL-60, 24 h; outline: as §3
K562 [24] = assay: Induction of apoptosis in human K562 cells assessed as caspase 3/7 activity after 24 hrs by caspase-glo luminescent assay; type: cell-based; details: K562, 24 h; outline: as §3
Klebsiella pneumoniae [25] = assay: Antibacterial activity against Klebsiella pneumoniae HK11750/08 clinical isolate after 48 hrs by microdilution assay; type: functional; details: HK11750/08, 48 h
Enterococcus sp. [26] = assay: Antibacterial activity against Enterococcus sp. HK14365/08 clinical isolate after 24 hrs by microdilution assay; type: functional; details: HK14365/08, 24 h

Row | Compound | IC50 (HepG2 [3]) | IC50 (TERT-RPE1 [5]) | IC50 (HepG2 [6]) | IC50 (BJ) | IC50 (TERT-RPE1 [11]) | IC50 (K562 [14]) | IC50 (PC-3 [16]) | IC50 (HL-60 [18]) | IC50 (PC-3 [19]) | IC50 (MCF7) | IC50 (HL-60 [23]) | IC50 (K562 [24]) | also measured
1 | O=C1OCC(c2ccc(C(F)(F)F)cc2)=C1c1ccncc1 | > 40 µM | > 40 µM | > 40 µM | > 40 µM | > 40 µM | > 40 µM | > 40 µM | > 40 µM | > 40 µM | > 40 µM | > 40 µM | > 40 µM | MIC95 (Klebsiella pneumoniae [1]): > 500 µM; MIC95 (Escherichia coli [2]): > 500 µM; MIC95 (Pseudomonas aeruginosa [4]): > 500 µM; MIC95 (Staphylococcus aureus [7]): > 500 µM; MIC95 [8]: 250 µM (≈ 76.3 µg/mL); MIC95 (Klebsiella pneumoniae [9]): > 500 µM; MIC95 (Staphylococcus aureus [10]): > 500 µM; MIC95 (Enterococcus sp. [12]): > 500 µM; MIC95 [13]: 250 µM (≈ 76.3 µg/mL); MIC95 (Pseudomonas aeruginosa [15]): > 500 µM; MIC95 (Escherichia coli [17]): > 500 µM; MIC95 (Klebsiella pneumoniae [20]): > 500 µM; MIC95 (Staphylococcus aureus [21]): 500 µM (≈ 153 µg/mL); MIC95 (Staphylococcus aureus [22]): 500 µM (≈ 153 µg/mL); MIC95 (Klebsiella pneumoniae [25]): > 500 µM; MIC95 (Enterococcus sp. [26]): > 500 µM
2 | CC[C@@]1(O)C(=O)OCc2c1cc1n(c2=O)Cc2cc3ccccc3nc2-1 [CAMPTOTHECIN] | 0.43 µM | > 40 µM | 4.37 µM | > 40 µM | 27.2 µM | 0.09 µM | 0.4 µM | 0.02 µM | > 40 µM | 0.34 µM | 0.07 µM | 0.711 µM | 
3 | CC(=O)OCC1(COC(C)=O)OC(=O)C(c2ccc(Br)cc2)=C1c1ccc(C)cc1 | > 40 µM | > 40 µM | > 40 µM | > 40 µM | > 40 µM | > 40 µM | > 40 µM | > 40 µM | > 40 µM | > 40 µM | > 40 µM | > 40 µM | MIC95 (Klebsiella pneumoniae [1]): > 125 µM; MIC95 (Escherichia coli [2]): > 125 µM; MIC95 (Pseudomonas aeruginosa [4]): > 125 µM; MIC95 (Staphylococcus aureus [7]): > 125 µM; MIC95 [8]: > 125 µM; MIC95 (Klebsiella pneumoniae [9]): > 125 µM; MIC95 (Staphylococcus aureus [10]): > 125 µM; MIC95 (Enterococcus sp. [12]): > 125 µM; MIC95 [13]: > 125 µM; MIC95 (Pseudomonas aeruginosa [15]): > 125 µM; MIC95 (Escherichia coli [17]): > 125 µM; MIC95 (Klebsiella pneumoniae [20]): > 125 µM; MIC95 (Staphylococcus aureus [21]): > 125 µM; MIC95 (Staphylococcus aureus [22]): > 125 µM; MIC95 (Klebsiella pneumoniae [25]): > 125 µM; MIC95 (Enterococcus sp. [26]): > 125 µM
4 | O=C1OCC(c2ccc(O)cc2)=C1c1ccc(Br)cc1 | > 40 µM | > 40 µM | > 40 µM | > 40 µM | > 40 µM | > 40 µM | > 40 µM | > 40 µM | > 40 µM | > 40 µM | > 40 µM | > 40 µM | 
5 | COc1cc(C2=C(c3ccc4c(c3)OCO4)C(=O)OC2)cc(OC)c1OC | > 40 µM | > 40 µM | > 40 µM | > 40 µM | > 40 µM | > 40 µM | > 40 µM | > 40 µM | > 40 µM | > 40 µM | > 40 µM | > 40 µM | 
6 | Cc1ccc(C2=C(c3ccc(Cl)cc3Cl)C(=O)OC2)cc1 | > 40 µM | 0.91 µM | > 40 µM | > 40 µM | 10.1 µM | 0.19 µM | > 40 µM | 0.27 µM | > 40 µM | 23.9 µM | 0.44 µM | > 40 µM | 
7 | Cc1ccc(C2=C(c3ccccc3Cl)C(=O)OC2)cc1 | > 40 µM | 2.09 µM | > 40 µM | > 40 µM | 13.3 µM | 0.78 µM | > 40 µM | 1.04 µM | > 40 µM | > 40 µM | > 40 µM | > 40 µM | 
8 | O=C(O)c1cn(C2CC2)c2cc(N3CCNCC3)c(F)cc2c1=O [CIPROFLOXACIN] |  |  |  |  |  |  |  |  |  |  |  |  | MIC95 (Escherichia coli [2]): 0.06 µM (≈ 0.0199 µg/mL); MIC95 (Pseudomonas aeruginosa [4]): 7.81 µM (≈ 2.59 µg/mL); MIC95 (Pseudomonas aeruginosa [15]): 3.9 µM (≈ 1.29 µg/mL); MIC95 (Escherichia coli [17]): 0.06 µM (≈ 0.0199 µg/mL)
9 | Cc1ccc(C2=C(c3ccc(Cl)c(Cl)c3)C(=O)OC2)cc1 | > 40 µM | 0.54 µM | > 40 µM | > 40 µM | 3.5 µM | 0.12 µM | > 40 µM | 0.23 µM | > 40 µM | 15.4 µM | 0.54 µM | > 40 µM | 
10 | O=C1OCC(c2ccc(Cl)cc2)=C1c1ccc(C(F)(F)F)cc1 | > 40 µM | 14.9 µM | > 40 µM | > 40 µM | > 40 µM | > 40 µM | > 40 µM | > 40 µM | > 40 µM | 12.3 µM | > 40 µM | > 40 µM | 
11 | CCc1ccc(C2=C(c3ccc(Br)cc3)C(=O)OC2)cc1 | > 40 µM | 1.3 µM | > 40 µM | > 40 µM | > 40 µM | 0.47 µM | > 40 µM | 1.02 µM | > 40 µM | 13 µM | > 40 µM | > 40 µM | 
